Results: ChEMBL document CHEMBL4350961, “Discovery of Pyrrolo[3,2- d]pyrimidin-4-one Derivatives as a New Class of Potent and Cell-Active Inhibitors of P300/CBP-Associated Factor Bromodomain” (J Med Chem, 2019)
The source made the active and inactive calls. The rule behind the calls is not given here.

Columns and labels:
[1] = system: Tyrosine-protein kinase BTK (Homo sapiens), Q06187 [R28H]; test: Inhibition of full-length recombinant human BTK R28H mutant at 10 uM using LSNLYHQGKFLQTFCGSPLYRRR as substrate measured after 40 mins in presence of [gamma33P]ATP by scintillation counting method
Method in brief: (§1)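 Kinase panel of 422 kinases screened by Eurofins KinaseProfiler at a single test-compound concentration of 10 µM.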

[2] = target: Dual specificity mitogen-activated protein kinase kinase 2 (Homo sapiens) (UniProt P36507); test: Inhibition of recombinant full-length human MEK2 at 10 uM using MBP as substrate measured after 40 mins in presence of [gamma33P]ATP by scintillation counting method
[3] = target: Dual specificity mitogen-activated protein kinase kinase 1 (Homo sapiens) (UniProt Q02750); test: Inhibition of recombinant full-length human MEK1 at 10 uM using unactive MAPK2 as substrate measured after 40 mins in presence of [gamma33P]ATP by scintillation counting method
[4] = target: Ephrin type-B receptor 4 (Homo sapiens) (UniProt P54760); test: Inhibition of recombinant human EphB4 (561 to end residues) at 10 uM using poly (Glu, Tyr) 4:1 as substrate measured after 40 mins in presence of [gamma33P]ATP by scintillation counting method
[5] = target: Protein kinase C beta type (Homo sapiens) (UniProt P05771); test: Inhibition of recombinant human PKCbeta2 (2 to end residues) at 10 uM using histone H1 as substrate measured after 40 mins in presence of [gamma33P]ATP by scintillation counting method
[6] = target: Cyclin-dependent kinase 2/cyclin E1 (Homo sapiens) (UniProt P24864+P24941); test: Inhibition of recombinant full-length human CDK2/cyclinE at 10 uM using histone H1 as substrate measured after 40 mins in presence of [gamma33P]ATP by scintillation counting method; format: protein-complex assay
[7] = target: Tau-tubulin kinase 2 (Homo sapiens) (UniProt Q6IQ55); test: Inhibition of human TTBK2 (1 to 331 residues) using Casein as substrate measured after 40 mins in presence of [gamma33P]ATP by scintillation counting method
[8] = target: FKBP12A/mTOR (Homo sapiens) (UniProt P62942+P42345); test: Inhibition of recombinant full-length human mTOR/FKBP12 at 10 uM measured after 40 mins in presence of [gamma33P]ATP by scintillation counting method; format: protein-complex assay
[9] = system: Mast/stem cell growth factor receptor Kit (Homo sapiens), P10721 [D816V]; test: Inhibition of recombinant human c-Kit D816V mutant (544 to end residues) at 10 uM using poly(Glu, Tyr) 4:1 as substrate measured after 40 mins in presence of [gamma33P]ATP by scintillation counting method
[10] = target: Focal adhesion kinase 1 (Homo sapiens) (UniProt Q05397); test: Inhibition of recombinant human FAK (411 to 686 residues) at 10 uM using EEEEYEEEEEEYYIIEEEEEEYEEEEEEYYEEEEEEKKKK as substrate measured after 40 mins in presence of [gamma33P]ATP by scintillation counting method
[11] = system: eIF-2-alpha kinase GCN2 (Homo sapiens), Q9P2K8 [E556G]; test: Inhibition of recombinant full-length human GCN2 E556G mutant at 10 uM using RSRSRSRSRSRSRSR as substrate measured after 40 mins in presence of [gamma33P]ATP by scintillation counting method
[12] = target: Cyclin-dependent kinase-like 2 (Homo sapiens) (UniProt Q92772); test: Inhibition of human CDKL2 at 10 uM by radiometric method; method in brief: as §1
[13] = target: CDK4/Cyclin D3 (Homo sapiens) (UniProt P11802+P30281); test: Inhibition of recombinant full-length human CDK4/cyclinD3 at 10 uM using Rb fragment as substrate measured after 40 mins in presence of [gamma33P]ATP by scintillation counting method; format: protein-complex assay
[14] = target: Serine/threonine-protein kinase 17B (Homo sapiens) (UniProt O94768); test: Inhibition of recombinant full-length human DRAK2 at 10 uM using KKRPQRRYSNVF as substrate measured after 120 mins in presence of [gamma33P]ATP by scintillation counting method
[15] = system: Angiopoietin-1 receptor (Homo sapiens), Q02763 [Q939H,Q940H,Y897S]; test: Inhibition of human Tie2 Q939H/Q940H/Y897S mutant (771 to end residues) using EFPIYDFLPAKKK as substrate measured after 40 mins in presence of [gamma33P]ATP by scintillation counting method
[16] = Half life in Sprague-Dawley rat at 10 mg/kg, po administered via gavage by LC-MS/MS analysis; format: ADME, organism-based; conditions: in vivo
Method in brief: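 Male Sprague-Dawley rats, 6–8 weeks old, given a single 10 mg/kg dose by oral gavage (vehicle 2.5% ethanol, 2.5% tween-80 in saline, pH 7.0). Serial jugular blood samples taken and centrifuged to plasma. Plasma protein-precipitated with acetonitrile containing internal standard, then analysed by LC-MS/MS. Noncompartmental fit gave T1/2.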

[17] = target: Serine/threonine-protein kinase NIM1 (Homo sapiens) (UniProt Q8IY84); test: Inhibition of recombinant full-length human NIM1 at 10 uM using KKKVSRSGLYRSPSMPENLNRPR as substrate measured after 40 mins in presence of [gamma33P]ATP by scintillation counting method
[18] = target: Mitogen-activated protein kinase 8 (Homo sapiens) (UniProt P45983); test: Inhibition of recombinant full-length human JNK1alpha1 at 10 uM using ATF2 as substrate measured after 40 mins in presence of [gamma33P]ATP by scintillation counting method
[19] = system: Receptor-type tyrosine-protein kinase FLT3 (Homo sapiens), P36888 [D835Y]; test: Inhibition of recombinant human Flt3 D835Y mutant (564 to end residues) at 10 uM using EAIYAAPFAKKK as substrate measured after 40 mins in presence of [gamma33P]ATP by scintillation counting method
[20] = target: CDK9/cyclin T1 (Homo sapiens) (UniProt O60563+P50750); test: Inhibition of recombinant full length human CDK9/cyclinT1 at 10 uM using KTFCGTPEYLAPEVRREPRILSEEEQEMFRDFDYIADWC as substrate measured after 40 mins in presence of [gamma33P]ATP by scintillation counting method; format: protein-complex assay
[21] = target: Phosphatidylinositol 5-phosphate 4-kinase type-2 alpha (Homo sapiens) (UniProt P48426); test: Inhibition of recombinant full-length human PIP4K2alpha at 10 uM using phosphatidylinositol 5-phosphate as substrate measured after 40 mins by HTRF assay
[22] = target: Serine/threonine-protein kinase 3 (Homo sapiens) (UniProt Q13188); test: Inhibition of recombinant full-length human MST2 (2 to end residues) at 10 uM using myelin basic protein as substrate measured after 40 mins in presence of [gamma33P]ATP by scintillation counting method
[23] = target: Tyrosine-protein kinase Srms (Homo sapiens) (UniProt Q9H3Y6); test: Inhibition of human SRMS at 10 uM by radiometric method; method in brief: as §1
Tyrosine-protein kinase Srms (Homo sapiens), sequence (Q9H3Y6 whole entry): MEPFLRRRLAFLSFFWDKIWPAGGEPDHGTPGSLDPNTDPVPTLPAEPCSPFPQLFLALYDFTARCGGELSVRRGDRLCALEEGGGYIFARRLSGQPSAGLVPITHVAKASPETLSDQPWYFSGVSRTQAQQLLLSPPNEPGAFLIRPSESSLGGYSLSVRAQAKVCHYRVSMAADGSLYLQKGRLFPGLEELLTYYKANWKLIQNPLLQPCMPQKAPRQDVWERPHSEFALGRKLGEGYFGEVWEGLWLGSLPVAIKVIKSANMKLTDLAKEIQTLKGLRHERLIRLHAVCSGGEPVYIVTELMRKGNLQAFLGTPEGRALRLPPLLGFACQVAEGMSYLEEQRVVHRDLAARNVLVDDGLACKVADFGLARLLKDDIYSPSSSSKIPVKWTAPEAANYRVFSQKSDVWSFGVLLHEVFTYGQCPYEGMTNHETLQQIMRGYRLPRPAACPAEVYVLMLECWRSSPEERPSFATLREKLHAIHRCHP

Dual specificity mitogen-activated protein kinase kinase 1 (Homo sapiens), sequence (Q02750 whole entry): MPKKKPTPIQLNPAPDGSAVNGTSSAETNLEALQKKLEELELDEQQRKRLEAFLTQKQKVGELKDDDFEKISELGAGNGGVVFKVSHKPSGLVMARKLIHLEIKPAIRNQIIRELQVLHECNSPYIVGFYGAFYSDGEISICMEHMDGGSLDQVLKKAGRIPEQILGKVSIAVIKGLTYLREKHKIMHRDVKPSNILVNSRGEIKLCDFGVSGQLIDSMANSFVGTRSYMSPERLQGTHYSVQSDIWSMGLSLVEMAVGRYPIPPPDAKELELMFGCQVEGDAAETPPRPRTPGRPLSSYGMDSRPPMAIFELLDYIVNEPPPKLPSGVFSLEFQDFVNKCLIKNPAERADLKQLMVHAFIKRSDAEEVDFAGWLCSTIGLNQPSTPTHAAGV
Phosphatidylinositol 5-phosphate 4-kinase type-2 alpha (Homo sapiens), sequence (P48426 whole entry): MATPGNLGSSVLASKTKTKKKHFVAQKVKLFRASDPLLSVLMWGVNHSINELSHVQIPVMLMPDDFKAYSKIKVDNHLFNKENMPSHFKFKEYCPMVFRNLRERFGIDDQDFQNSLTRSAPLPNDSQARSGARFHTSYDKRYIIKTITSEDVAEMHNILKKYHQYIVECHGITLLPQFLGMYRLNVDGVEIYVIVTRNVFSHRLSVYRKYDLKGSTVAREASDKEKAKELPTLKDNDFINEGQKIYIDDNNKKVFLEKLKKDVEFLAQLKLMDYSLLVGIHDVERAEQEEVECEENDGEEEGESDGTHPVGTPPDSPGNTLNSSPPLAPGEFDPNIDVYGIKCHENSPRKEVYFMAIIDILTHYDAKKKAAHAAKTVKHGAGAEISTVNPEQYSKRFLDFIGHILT
Serine/threonine-protein kinase 3 (Homo sapiens), sequence (Q13188 whole entry): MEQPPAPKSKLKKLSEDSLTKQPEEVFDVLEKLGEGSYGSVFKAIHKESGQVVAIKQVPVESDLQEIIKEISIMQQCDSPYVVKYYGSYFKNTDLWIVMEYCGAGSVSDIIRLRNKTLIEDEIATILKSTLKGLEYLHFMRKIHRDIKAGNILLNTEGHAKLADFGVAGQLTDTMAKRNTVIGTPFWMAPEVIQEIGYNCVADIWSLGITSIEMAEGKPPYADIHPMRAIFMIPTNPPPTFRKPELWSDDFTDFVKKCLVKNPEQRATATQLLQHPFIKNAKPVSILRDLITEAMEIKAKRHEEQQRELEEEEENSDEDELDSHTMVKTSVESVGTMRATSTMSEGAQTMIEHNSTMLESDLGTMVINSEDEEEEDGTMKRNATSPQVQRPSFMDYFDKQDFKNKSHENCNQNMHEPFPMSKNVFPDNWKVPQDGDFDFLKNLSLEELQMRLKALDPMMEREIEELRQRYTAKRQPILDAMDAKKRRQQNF
Mitogen-activated protein kinase 8 (Homo sapiens), sequence (P45983 whole entry): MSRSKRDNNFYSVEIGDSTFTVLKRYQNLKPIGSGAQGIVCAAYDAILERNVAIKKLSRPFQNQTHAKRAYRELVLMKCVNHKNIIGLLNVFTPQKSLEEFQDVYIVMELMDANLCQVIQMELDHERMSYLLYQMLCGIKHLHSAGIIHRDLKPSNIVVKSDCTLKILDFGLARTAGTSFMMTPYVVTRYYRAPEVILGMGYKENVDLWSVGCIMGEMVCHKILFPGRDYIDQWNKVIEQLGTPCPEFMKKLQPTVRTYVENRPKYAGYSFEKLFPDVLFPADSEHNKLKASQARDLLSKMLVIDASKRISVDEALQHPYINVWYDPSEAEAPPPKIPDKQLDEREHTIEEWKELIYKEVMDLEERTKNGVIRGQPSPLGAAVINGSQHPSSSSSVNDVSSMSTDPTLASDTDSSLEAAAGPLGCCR
Serine/threonine-protein kinase NIM1 (Homo sapiens), sequence (Q8IY84 whole entry): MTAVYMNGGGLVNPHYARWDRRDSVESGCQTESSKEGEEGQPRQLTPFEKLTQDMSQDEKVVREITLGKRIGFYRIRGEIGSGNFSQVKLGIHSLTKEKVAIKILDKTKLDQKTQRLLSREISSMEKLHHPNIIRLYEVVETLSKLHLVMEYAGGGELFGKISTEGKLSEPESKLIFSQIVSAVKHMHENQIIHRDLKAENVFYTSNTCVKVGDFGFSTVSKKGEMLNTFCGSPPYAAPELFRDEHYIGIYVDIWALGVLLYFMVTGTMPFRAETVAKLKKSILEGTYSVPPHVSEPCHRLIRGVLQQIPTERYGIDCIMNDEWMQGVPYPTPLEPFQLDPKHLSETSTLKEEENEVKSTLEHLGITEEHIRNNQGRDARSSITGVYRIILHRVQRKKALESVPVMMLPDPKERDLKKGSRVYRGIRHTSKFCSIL
Focal adhesion kinase 1 (Homo sapiens), sequence (Q05397 2-1052 limits assumed): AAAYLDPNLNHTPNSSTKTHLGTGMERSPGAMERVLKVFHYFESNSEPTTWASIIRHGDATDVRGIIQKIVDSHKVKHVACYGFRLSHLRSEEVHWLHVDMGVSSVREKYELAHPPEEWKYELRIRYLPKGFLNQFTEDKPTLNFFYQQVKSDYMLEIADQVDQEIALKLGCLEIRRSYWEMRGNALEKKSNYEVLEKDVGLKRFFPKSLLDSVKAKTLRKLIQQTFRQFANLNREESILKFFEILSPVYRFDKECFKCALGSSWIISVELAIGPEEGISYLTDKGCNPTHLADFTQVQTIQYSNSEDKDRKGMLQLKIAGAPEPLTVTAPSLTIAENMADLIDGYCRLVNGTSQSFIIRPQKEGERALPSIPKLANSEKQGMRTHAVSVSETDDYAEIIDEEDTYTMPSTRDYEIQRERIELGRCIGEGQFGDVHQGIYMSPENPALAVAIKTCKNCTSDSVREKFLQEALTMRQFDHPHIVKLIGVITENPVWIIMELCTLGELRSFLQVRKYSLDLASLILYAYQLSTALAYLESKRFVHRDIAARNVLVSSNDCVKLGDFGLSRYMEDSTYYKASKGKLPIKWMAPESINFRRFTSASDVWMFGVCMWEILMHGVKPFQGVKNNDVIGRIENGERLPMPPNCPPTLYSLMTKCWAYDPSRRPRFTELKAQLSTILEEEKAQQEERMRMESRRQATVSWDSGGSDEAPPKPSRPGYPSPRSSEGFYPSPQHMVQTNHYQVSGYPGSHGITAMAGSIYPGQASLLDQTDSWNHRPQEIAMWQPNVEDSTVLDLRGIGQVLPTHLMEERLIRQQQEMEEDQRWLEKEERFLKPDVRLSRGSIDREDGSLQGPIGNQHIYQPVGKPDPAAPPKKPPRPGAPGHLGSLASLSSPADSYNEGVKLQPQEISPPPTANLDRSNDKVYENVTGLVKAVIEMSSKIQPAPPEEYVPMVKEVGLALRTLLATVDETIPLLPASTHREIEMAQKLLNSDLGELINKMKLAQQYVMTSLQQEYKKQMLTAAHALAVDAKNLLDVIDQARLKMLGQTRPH
Cyclin-dependent kinase-like 2 (Homo sapiens), sequence (Q92772 whole entry, the tested form may be a part): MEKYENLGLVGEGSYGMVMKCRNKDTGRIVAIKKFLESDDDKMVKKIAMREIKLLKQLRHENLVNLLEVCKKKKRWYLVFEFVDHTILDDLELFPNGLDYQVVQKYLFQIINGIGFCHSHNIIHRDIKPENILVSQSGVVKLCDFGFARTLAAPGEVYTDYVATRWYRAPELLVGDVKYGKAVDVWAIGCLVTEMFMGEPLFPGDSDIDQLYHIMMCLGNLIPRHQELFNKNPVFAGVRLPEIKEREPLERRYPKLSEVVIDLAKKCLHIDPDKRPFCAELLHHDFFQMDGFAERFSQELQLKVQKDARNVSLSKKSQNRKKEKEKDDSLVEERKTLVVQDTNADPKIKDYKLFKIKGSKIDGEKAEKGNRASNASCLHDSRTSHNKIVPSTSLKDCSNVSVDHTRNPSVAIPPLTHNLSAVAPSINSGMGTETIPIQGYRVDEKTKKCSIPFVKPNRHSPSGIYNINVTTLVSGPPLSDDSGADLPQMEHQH
Tyrosine-protein kinase BTK (Homo sapiens), Q06187 [R28H], sequence (Q06187 whole entry R28H): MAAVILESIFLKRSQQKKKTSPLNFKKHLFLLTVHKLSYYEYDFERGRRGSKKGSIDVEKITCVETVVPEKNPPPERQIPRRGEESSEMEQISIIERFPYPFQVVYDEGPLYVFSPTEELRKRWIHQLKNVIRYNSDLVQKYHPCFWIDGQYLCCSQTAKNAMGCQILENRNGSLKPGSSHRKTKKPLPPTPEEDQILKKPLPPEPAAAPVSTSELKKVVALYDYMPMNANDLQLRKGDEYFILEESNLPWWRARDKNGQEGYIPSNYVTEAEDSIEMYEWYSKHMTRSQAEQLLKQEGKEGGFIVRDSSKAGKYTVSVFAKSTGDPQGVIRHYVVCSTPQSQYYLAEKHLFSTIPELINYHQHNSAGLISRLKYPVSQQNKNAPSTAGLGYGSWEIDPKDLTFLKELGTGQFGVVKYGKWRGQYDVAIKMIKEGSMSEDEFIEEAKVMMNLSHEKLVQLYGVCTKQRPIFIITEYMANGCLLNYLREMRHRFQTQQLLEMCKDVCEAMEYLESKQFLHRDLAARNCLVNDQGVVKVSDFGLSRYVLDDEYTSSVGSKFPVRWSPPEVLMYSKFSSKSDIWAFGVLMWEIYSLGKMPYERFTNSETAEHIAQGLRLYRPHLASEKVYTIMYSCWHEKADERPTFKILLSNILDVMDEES
FKBP12A/mTOR (Homo sapiens), sequence (P62942 2-108 limits assumed, other chains not shown): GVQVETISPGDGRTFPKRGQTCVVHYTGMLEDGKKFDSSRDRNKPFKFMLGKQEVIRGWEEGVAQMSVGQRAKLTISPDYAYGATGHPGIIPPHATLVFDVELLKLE

## CN1C[C@H](Nc2nc3cc[nH]c3c(=O)n2C)C[C@H](c2ccc3c(c2)OCCO3)C1
[1]
  inhibition: inactive
[2]
  inhibition: inactive
[3]
  inhibition: inactive
[4]
  inhibition: inactive
[5]
  inhibition: inactive
[6]
  inhibition: inactive
[7]
  inhibition: inactive
[8]
  inhibition: inactive
[9]
  inhibition: inactive
[10]
  inhibition: inactive
[11]
  inhibition: inactive
[12]
  inhibition: inactive
[13]
  inhibition: inactive
[14]
  inhibition: inactive
[15]
  inhibition: inactive
[16]
  half-life: 1.51 h
[17]
  inhibition: inactive
[18]
  inhibition: inactive
[19]
  inhibition: inactive
[20]
  inhibition: inactive
[21]
  inhibition: inactive
[22]
  inhibition: inactive
[23]
  inhibition: inactive
